{"source": "ChEMBL document CHEMBL3525938", "about": "“Whole-body physiologically based pharmacokinetic model for nutlin-3a in mice after intravenous and oral administration” (Drug Metab Dispos, 2011)", "key": {"[1]": {"experiment": "Fraction unbound in C57BL/6 mouse plasma at 0.1 uM up to 24 hrs by equilibrium dialysis method", "type": "ADME, cell-free", "summary_of_the_method": "(§1)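 Equilibrium dialysis used male C57BL/6 plasma spiked with the drug against PBS across a 5-kDa membrane. The plate was rotated at 37°C under humidified 5% CO2 for 24 h, in triplicate. The plasma side was taken as bound and the PBS side as free, both measured by LC-MS/MS. Fraction unbound was calculated relative to total plasma concentration.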"}, "Plasma [2]": {"tested_on": "Plasma", "experiment": "Drug uptake in C57BL/6 mouse plasma at 10 mg/kg, iv as single dose measured at 24 hrs", "type": "ADME, organism-based", "parameters": "dose 10 mg/kg, route intravenous", "conditions": "in vivo; call rule not given here", "summary_of_the_method": "(§2)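 Plasma came from two studies in C57BL/6 mice. Study 1: single iv dose of 10 mg/kg or oral dose of 100 or 200 mg/kg, n = 5, blood by cardiac puncture at 0.5–48 h. Study 2 (males): iv 10 or 20 mg/kg, oral 50 or 100 mg/kg, serial plasma to 24 h (iv) or 16 h (oral). Plasma was separated at 12,000g for 5 min at 4°C and measured by LC-ESI-MS/MS.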"}, "[3]": {"experiment": "Fraction unbound in C57BL/6 mouse plasma at 300 uM up to 24 hrs by equilibrium dialysis method", "type": "ADME, cell-free", "summary_of_the_method": "as §1"}, "[4]": {"experiment": "Ratio of drug level in blood to plasma in C57BL/6 mouse after 30 mins", "type": "ADME", "conditions": "blood and plasma", "summary_of_the_method": "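Pooled heparinized whole blood from male C57BL/6 mice was spiked at 0.1, 1, 10 and 100 μM final, in triplicate, and incubated at 37°C for 30 min with mixing every 5 min. Whole blood was sampled, and plasma was obtained by centrifugation. Both were measured by LC-MS/MS, and the ratio was calculated from the whole-blood and plasma concentrations.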"}, "Brain [5]": {"tested_on": "Brain", "experiment": "Drug uptake in C57BL/6 mouse brain at 10 mg/kg, iv as single dose measured at 24 hrs", "type": "ADME, organism-based", "parameters": "dose 10 mg/kg, route intravenous", "conditions": "in vivo", "summary_of_the_method": "(§3)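 Adult C57BL/6 mice received a single bolus of 10 mg/kg by tail-vein iv injection or 100 or 200 mg/kg by oral gavage, with n = 5 per group and vehicle controls. Samples were taken at 0.5–48 h. Blood came by cardiac puncture under isoflurane, and tissues were dissected at the same time and frozen at −80°C. Tissues were homogenized in 5 mM ammonium formate, pH 7, and assayed by LC-ESI-MS/MS against matrix-matched standards.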"}, "Plasma [6]": {"tested_on": "Plasma", "experiment": "Drug uptake in C57BL/6 mouse plasma at 50 to 200 mg/kg, po as single dose measured at 2 hrs", "type": "ADME, organism-based", "parameters": "dose 50-200 mg/kg, route oral", "conditions": "in vivo", "summary_of_the_method": "as §2"}, "Intestine [7]": {"tested_on": "Intestine", "experiment": "Drug uptake in C57BL/6 mouse intestine at 10 mg/kg, iv as single dose measured at 24 hrs", "type": "ADME, organism-based", "parameters": "dose 10 mg/kg, route intravenous", "conditions": "in vivo"}, "[8]": {"experiment": "Drug uptake in C57BL/6 mouse vitreous humor at 10 mg/kg, iv as single dose measured at 24 hrs", "type": "ADME, organism-based", "parameters": "dose 10 mg/kg, route intravenous", "conditions": "in vivo", "summary_of_the_method": "as §3"}, "[9]": {"experiment": "Drug uptake in C57BL/6 mouse adrenal gland at 10 mg/kg, iv as single dose measured at 24 hrs", "type": "ADME, organism-based", "parameters": "dose 10 mg/kg, route intravenous", "conditions": "in vivo"}, "[10]": {"experiment": "Drug uptake in C57BL/6 mouse adrenal gland at 50 to 200 mg/kg, po as single dose measured at 2 hrs", "type": "ADME, organism-based", "parameters": "dose 50-200 mg/kg, route oral", "conditions": "in vivo"}, "[11]": {"experiment": "Drug uptake in C57BL/6 mouse vitreous humor at 50 to 200 mg/kg, po as single dose measured at 2 hrs", "type": "ADME, organism-based", "parameters": "dose 50-200 mg/kg, route oral", "conditions": "in vivo"}, "[12]": {"experiment": "Drug uptake in C57BL/6 mouse adipose tissue at 50 to 200 mg/kg, po as single dose measured at 2 hrs", "type": "ADME, organism-based", "parameters": "dose 50-200 mg/kg, route oral", "conditions": "in vivo"}, "Liver [13]": {"tested_on": "Liver", "experiment": "Drug uptake in C57BL/6 mouse liver at 50 to 200 mg/kg, po as single dose measured at 2 hrs", "type": "ADME, organism-based", "parameters": "dose 50-200 mg/kg, route oral", "conditions": "in vivo", "summary_of_the_method": "as §3"}, "[14]": {"experiment": "Drug uptake in C57BL/6 mouse adipose tissue at 10 mg/kg, iv as single dose measured at 24 hrs", "type": "ADME, organism-based", "parameters": "dose 10 mg/kg, route intravenous", "conditions": "in vivo"}, "Muscle tissue [15]": {"tested_on": "Muscle tissue", "experiment": "Drug uptake in C57BL/6 mouse muscle at 10 mg/kg, iv as single dose measured at 24 hrs", "type": "ADME, organism-based", "parameters": "dose 10 mg/kg, route intravenous", "conditions": "in vivo"}, "Spleen [16]": {"tested_on": "Spleen", "experiment": "Drug uptake in C57BL/6 mouse spleen at 50 to 200 mg/kg, po as single dose measured at 2 hrs", "type": "ADME, organism-based", "parameters": "dose 50-200 mg/kg, route oral", "conditions": "in vivo", "summary_of_the_method": "as §3"}, "Bone marrow [17]": {"tested_on": "Bone marrow", "experiment": "Drug uptake in C57BL/6 mouse bone marrow at 10 mg/kg, iv as single dose measured at 24 hrs", "type": "ADME, organism-based", "parameters": "dose 10 mg/kg, route intravenous", "conditions": "in vivo", "summary_of_the_method": "as §3"}, "[18]": {"experiment": "Drug uptake in C57BL/6 mouse retina at 50 to 200 mg/kg, po as single dose measured at 2 hrs", "type": "ADME, organism-based", "parameters": "dose 50-200 mg/kg, route oral", "conditions": "in vivo"}, "Lung [19]": {"tested_on": "Lung", "experiment": "Drug uptake in C57BL/6 mouse lung at 10 mg/kg, iv as single dose measured at 24 hrs", "type": "ADME, organism-based", "parameters": "dose 10 mg/kg, route intravenous", "conditions": "in vivo"}, "[20]": {"experiment": "Cytotoxicity against doxorubicin-resistant human UKF-NB-3 cells after 96 hrs by MTT assay", "type": "functional, cell-based", "conditions": "UKF-NB-3, 96 h"}, "Spleen [21]": {"tested_on": "Spleen", "experiment": "Drug uptake in C57BL/6 mouse spleen at 10 mg/kg, iv as single dose measured at 24 hrs", "type": "ADME, organism-based", "parameters": "dose 10 mg/kg, route intravenous", "conditions": "in vivo", "summary_of_the_method": "as §3"}, "Intestine [22]": {"tested_on": "Intestine", "experiment": "Drug uptake in C57BL/6 mouse intestine at 50 to 200 mg/kg, po as single dose measured at 2 hrs", "type": "ADME, organism-based", "parameters": "dose 50-200 mg/kg, route oral", "conditions": "in vivo"}, "Bone marrow [23]": {"tested_on": "Bone marrow", "experiment": "Drug uptake in C57BL/6 mouse bone marrow at 50 to 200 mg/kg, po as single dose measured at 2 hrs", "type": "ADME, organism-based", "parameters": "dose 50-200 mg/kg, route oral", "conditions": "in vivo", "summary_of_the_method": "as §3"}, "Muscle tissue [24]": {"tested_on": "Muscle tissue", "experiment": "Drug uptake in C57BL/6 mouse muscle at 50 to 200 mg/kg, po as single dose measured at 2 hrs", "type": "ADME, organism-based", "parameters": "dose 50-200 mg/kg, route oral", "conditions": "in vivo"}, "Brain [25]": {"tested_on": "Brain", "experiment": "Drug uptake in C57BL/6 mouse brain at 50 to 200 mg/kg, po as single dose measured at 2 hrs", "type": "ADME, organism-based", "parameters": "dose 50-200 mg/kg, route oral", "conditions": "in vivo", "summary_of_the_method": "as §3"}, "Lung [26]": {"tested_on": "Lung", "experiment": "Drug uptake in C57BL/6 mouse lung at 50 to 200 mg/kg, po as single dose measured at 2 hrs", "type": "ADME, organism-based", "parameters": "dose 50-200 mg/kg, route oral", "conditions": "in vivo"}, "[27]": {"experiment": "Drug uptake in C57BL/6 mouse retina at 10 mg/kg, iv as single dose measured at 24 hrs", "type": "ADME, organism-based", "parameters": "dose 10 mg/kg, route intravenous", "conditions": "in vivo", "summary_of_the_method": "as §3"}, "Liver [28]": {"tested_on": "Liver", "experiment": "Drug uptake in C57BL/6 mouse liver at 10 mg/kg, iv as single dose measured at 24 hrs", "type": "ADME, organism-based", "parameters": "dose 10 mg/kg, route intravenous", "conditions": "in vivo", "summary_of_the_method": "as §3"}}, "note": "pIC50: −log10 of the molar value."}
{"compound": "COc1ccc(C2=N[C@@H](c3ccc(Cl)cc3)[C@@H](c3ccc(Cl)cc3)N2C(=O)N2CCNC(=O)C2)c(OC(C)C)c1", "note": "[NUTLIN-3]", "values": [{"measurement": "fraction unbound at 24 h, 0.1 µM", "setting": "[1]", "value": 0.007}, {"measurement": "Drug uptake", "setting": "Plasma [2]", "value": "Not Active"}, {"measurement": "fraction unbound at 24 h, 300 µM", "setting": "[3]", "value": 0.118}, {"measurement": "blood plasma ratio at 0.5 h", "setting": "[4]", "value": 0.7}, {"measurement": "Drug uptake", "setting": "Brain [5]", "value": "Not Active"}, {"measurement": "Drug uptake", "setting": "Plasma [6]", "value": "Active"}, {"measurement": "Drug uptake", "setting": "Intestine [7]", "value": "Not Active"}, {"measurement": "Drug uptake", "setting": "[8]", "value": "Not Active"}, {"measurement": "Drug uptake", "setting": "[9]", "value": "Not Active"}, {"measurement": "Drug uptake", "setting": "[10]", "value": "Active"}, {"measurement": "Drug uptake", "setting": "[11]", "value": "Not Active"}, {"measurement": "Drug uptake", "setting": "[12]", "value": "Active"}, {"measurement": "Drug uptake", "setting": "Liver [13]", "value": "Active"}, {"measurement": "Drug uptake", "setting": "[14]", "value": "Not Active"}, {"measurement": "Drug uptake", "setting": "Muscle tissue [15]", "value": "Not Active"}, {"measurement": "Drug uptake", "setting": "Spleen [16]", "value": "Active"}, {"measurement": "Drug uptake", "setting": "Bone marrow [17]", "value": "Not Active"}, {"measurement": "Drug uptake", "setting": "[18]", "value": "Active"}, {"measurement": "Drug uptake", "setting": "Lung [19]", "value": "Not Active"}, {"measurement": "pIC50", "setting": "[20]", "value": 5.25}, {"measurement": "Drug uptake", "setting": "Spleen [21]", "value": "Not Active"}, {"measurement": "Drug uptake", "setting": "Intestine [22]", "value": "Active"}, {"measurement": "Drug uptake", "setting": "Bone marrow [23]", "value": "Not Active"}, {"measurement": "Drug uptake", "setting": "Muscle tissue [24]", "value": "Active"}, {"measurement": "Drug uptake", "setting": "Brain [25]", "value": "Not Active"}, {"measurement": "Drug uptake", "setting": "Lung [26]", "value": "Active"}, {"measurement": "Drug uptake", "setting": "[27]", "value": "Not Active"}, {"measurement": "Drug uptake", "setting": "Liver [28]", "value": "Not Active"}]}
